Data published in ChEMBL document CHEMBL4725360, “Optimization of Acetazolamide-Based Scaffold as Potent Inhibitors of Vancomycin-Resistant Enterococcus” (J Med Chem, 2020).
In brackets after ≈: the same amount, converted by molar mass. Activity calls are given as the source filed them. The calls are words filed in the database; no cut-off is given here.

Legend:
[1] = test system: Enterococcus faecium; test: Antibacterial activity against Enterococcus faecium HM965 incubated for 18 to 20 hrs under aerobic condition by CLSI protocol based broth microdilution assay; assay type: functional; settings: time hrs 18-20
Method in brief: (§1)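 Broth microdilution per CLSI. Strains grown aerobically overnight on trypticase soy agar at 37 °C. Inoculum set to 0.5 McFarland, diluted in trypticase soy broth to about 5 × 10⁵ CFU/mL. Agents serially diluted, plates incubated aerobically at 37 °C for 18–20 h. MIC is the lowest concentration with no visible growth. Compound stocks 10 mg/mL in DMSO.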

[2] = test system: Enterococcus faecalis; test: Antibacterial activity against Enterococcus faecalis NR-31970 incubated for 18 to 20 hrs under aerobic condition by CLSI protocol based broth microdilution assay; assay type: functional, organism-based; settings: time hrs 18-20; method in brief: as §1
[3] = test system: Enterococcus faecium; test: Inhibition of carbonic anhydrase in Enterococcus faecium ATCC 700221 assessed as antibacterial activity incubated for 18 to 20 hrs in presence of 5% CO2 by CLSI protocol based broth microdilution assay; settings: time hrs 18-20
Method in brief: (§2)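 CLSI broth microdilution: inoculum about 5 × 10⁵ CFU/mL in trypticase soy broth with serial dilutions of agents. Paired plates incubated at 37 °C for 18–20 h, one set in ambient air ("normal"), the other under 5% CO₂. MIC is the lowest concentration completely inhibiting visible growth.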

[4] = test system: Enterococcus faecalis; test: Antibacterial activity against Enterococcus faecalis NR-31975 incubated for 18 to 20 hrs under aerobic condition by CLSI protocol based broth microdilution assay; assay type: functional, organism-based; settings: time hrs 18-20; method in brief: as §1
[5] = test system: Enterococcus faecium; test: Inhibition of carbonic anhydrase in Enterococcus faecium ATCC 700221 assessed as antibacterial activity incubated for 18 to 20 hrs in presence of ambient air by CLSI protocol based broth microdilution assay; settings: time hrs 18-20; method in brief: as §2
[6] = test system: Enterococcus faecium; test: Antibacterial activity against Enterococcus faecium NR-28978 incubated for 18 to 20 hrs under aerobic condition by CLSI protocol based broth microdilution assay; assay type: functional; settings: time hrs 18-20; method in brief: as §1
[7] = test system: Enterococcus faecium; test: Antibacterial activity against Enterococcus faecium HM968 incubated for 18 to 20 hrs under aerobic condition by CLSI protocol based broth microdilution assay; assay type: functional; settings: time hrs 18-20; method in brief: as §1
[8] = test system: Enterococcus faecium; test: Antibacterial activity against Enterococcus faecium NR-31972 incubated for 18 to 20 hrs under aerobic condition by CLSI protocol based broth microdilution assay; assay type: functional; settings: time hrs 18-20; method in brief: as §1
[9] = test system: Enterococcus faecium; test: Antibacterial activity against Enterococcus faecium NR-31971 incubated for 18 to 20 hrs under aerobic condition by CLSI protocol based broth microdilution assay; assay type: functional; settings: time hrs 18-20; method in brief: as §1
[10] = test system: Enterococcus faecium; test: Antibacterial activity against Enterococcus faecium NR-32065 incubated for 18 to 20 hrs under aerobic condition by CLSI protocol based broth microdilution assay; assay type: functional; settings: time hrs 18-20; method in brief: as §1
[11] = test system: Enterococcus faecium; test: Antibacterial activity against Enterococcus faecium NR-31903 incubated for 18 to 20 hrs under aerobic condition by CLSI protocol based broth microdilution assay; assay type: functional; settings: time hrs 18-20; method in brief: as §1
[12] = test system: Enterococcus faecium; test: Antibacterial activity against Enterococcus faecium NR-31916 incubated for 18 to 20 hrs under aerobic condition by CLSI protocol based broth microdilution assay; assay type: functional; settings: time hrs 18-20; method in brief: as §1
[13] = test system: Enterococcus faecium; test: Antibacterial activity against Enterococcus faecium NR-32052 incubated for 18 to 20 hrs under aerobic condition by CLSI protocol based broth microdilution assay; assay type: functional; settings: time hrs 18-20; method in brief: as §1
[14] = test system: Enterococcus faecium; test: Antibacterial activity against Enterococcus faecium NR-31914 incubated for 18 to 20 hrs under aerobic condition by CLSI protocol based broth microdilution assay; assay type: functional; settings: time hrs 18-20; method in brief: as §1
[15] = test system: Enterococcus faecalis; test: Antibacterial activity against Enterococcus faecalis HM-335 incubated for 18 to 20 hrs under aerobic condition by CLSI protocol based broth microdilution assay; assay type: functional; settings: time hrs 18-20; method in brief: as §1
[16] = Cytotoxicity against human Caco2 cells incubated for 2 hrs by MTS assay; assay type: cell-based; settings: Caco-2 cells
Method in brief: (§3)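 Caco-2 cells maintained in DMEM with 10% FBS, non-essential amino acids and penicillin-streptomycin at 37 °C, 5% CO₂. Compound exposure for 2 h in serum-free medium at several concentrations; DMSO-matched controls. Viability expressed relative to DMSO controls (mean ± SD), and CC₅₀ derived.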

[17] = test system: Enterococcus faecalis; test: Antibacterial activity against Enterococcus faecalis HM-334 incubated for 18 to 20 hrs under aerobic condition by CLSI protocol based broth microdilution assay; assay type: functional; settings: time hrs 18-20; method in brief: as §1
[18] = test system: Caco-2; test: Cytotoxicity against human Caco2 cells at 128 ug/ml incubated for 2 hrs by MTS assay; assay type: cell-based; settings: caco-2, 2 h, dose 128 µg/ml; method in brief: as §3

| Compound | MIC [1] [µg/mL] | inhibition [3] | inhibition [5] | MIC [6] [µg/mL] | MIC [7] [µg/mL] | MIC [8] [µg/mL] | MIC [9] [µg/mL] | MIC [10] [µg/mL] | MIC [11] [µg/mL] | MIC [12] [µg/mL] | MIC [13] [µg/mL] | MIC [14] [µg/mL] | MIC [15] [µg/mL] | MIC [17] [µg/mL] | Activity [2] | Activity [4] | CC50 at 2 h [16] [µg/mL] | Activity [18] |
| --- | --- | --- | --- | --- | --- | --- | --- | --- | --- | --- | --- | --- | --- | --- | --- | --- | --- | --- |
| CN[C@H](CC(C)C)C(=O)N[C@H]1C(=O)N[C@@H](CC(N)=O)C(=O)N[C@H]2C(=O)N[C@H]3C(=O)N[C@H](C(=O)N[C@H](C(=O)O)c4cc(O)cc(O)c4-c4cc3ccc4O)[C@H](O)c3ccc(c(Cl)c3)Oc3cc2cc(c3O[C@@H]2O[C@H](CO)[C@@H](O)[C@H](O)[C@H]2O[C@H]2C[C@](C)(N)[C@H](O)[C@H](C)O2)Oc2ccc(cc2Cl)[C@H]1O [VANCOMYCIN] | – | – | – | 32 (≈ 22.1 µM) | 64 (≈ 44.2 µM) | > 64 | 64 (≈ 44.2 µM) | 64 (≈ 44.2 µM) | > 64 | > 64 | 64 (≈ 44.2 µM) | 64 (≈ 44.2 µM) | > 64 | – | – | – | – | – |
| CC1(C(=O)Nc2nnc(S(N)(=O)=O)s2)CCCCC1 | 0.25 (≈ 0.821 µM) | – | – | – | – | – | – | – | – | – | – | – | – | – | – | – | – | – |
| CC(=O)Nc1nnc(S(C)(=O)=O)s1 | > 64 | – | – | – | – | – | – | – | – | – | – | – | – | – | – | – | – | – |
| CC(=O)Nc1ccc(S(N)(=O)=O)cc1 | > 64 | – | – | – | – | – | – | – | – | – | – | – | – | – | – | – | – | – |
| CC(C)(C)C(=O)Nc1nnc(S(N)(=O)=O)s1 | 0.25 (≈ 0.946 µM) | – | – | 0.25 (≈ 0.946 µM) | 0.5 (≈ 1.89 µM) | 1 (≈ 3.78 µM) | 0.5 (≈ 1.89 µM) | 0.25 (≈ 0.946 µM) | 0.5 (≈ 1.89 µM) | 0.5 (≈ 1.89 µM) | 0.5 (≈ 1.89 µM) | 0.5 (≈ 1.89 µM) | 0.5 (≈ 1.89 µM) | 0.5 (≈ 1.89 µM) | Active | Active | > 128 | Non-Toxic |
| CC(C)(C)CC(=O)Nc1nnc(S(N)(=O)=O)s1 | 0.015 (≈ 0.0539 µM) | inactive | Active | 0.03 (≈ 0.108 µM) | 0.015 (≈ 0.0539 µM) | 0.015 (≈ 0.0539 µM) | 0.06 (≈ 0.216 µM) | 0.007 (≈ 0.0251 µM) | 0.015 (≈ 0.0539 µM) | 0.03 (≈ 0.108 µM) | 0.015 (≈ 0.0539 µM) | 0.007 (≈ 0.0251 µM) | 0.03 (≈ 0.108 µM) | 0.03 (≈ 0.108 µM) | Active | Active | > 128 | Non-Toxic |
| NS(=O)(=O)c1nnc(NC(=O)CCN2CCOCC2)s1 | 2 (≈ 6.22 µM) | inactive | Active | – | – | – | – | – | – | – | – | – | – | – | – | – | – | – |
| CC(C)CC(=O)Nc1nnc(S(N)(=O)=O)s1 | 0.125 (≈ 0.473 µM) | – | – | 0.25 (≈ 0.946 µM) | 0.125 (≈ 0.473 µM) | 0.5 (≈ 1.89 µM) | 0.5 (≈ 1.89 µM) | 0.25 (≈ 0.946 µM) | 0.125 (≈ 0.473 µM) | 0.125 (≈ 0.473 µM) | 0.125 (≈ 0.473 µM) | 0.25 (≈ 0.946 µM) | 0.125 (≈ 0.473 µM) | 0.5 (≈ 1.89 µM) | Active | Active | > 128 | Non-Toxic |
| CN1CCN(CC(=O)Nc2nnc(S(N)(=O)=O)s2)CC1 | 8 (≈ 25 µM) | inactive | Active | – | – | – | – | – | – | – | – | – | – | – | – | – | – | – |

Continued, in another order:

| MIC [1] [µg/mL] | inhibition [3] | inhibition [5] | MIC [6] [µg/mL] | MIC [7] [µg/mL] | MIC [8] [µg/mL] | MIC [9] [µg/mL] | MIC [10] [µg/mL] | MIC [11] [µg/mL] | MIC [12] [µg/mL] | MIC [13] [µg/mL] | MIC [14] [µg/mL] | MIC [15] [µg/mL] | MIC [17] [µg/mL] | Compound | Activity [2] | Activity [4] | CC50 at 2 h [16] [µg/mL] | Activity [18] |
| --- | --- | --- | --- | --- | --- | --- | --- | --- | --- | --- | --- | --- | --- | --- | --- | --- | --- | --- |
| 1 (≈ 3.27 µM) | – | – | – | – | – | – | – | – | – | – | – | – | – | NS(=O)(=O)c1nnc(NC(=O)CN2CCCCC2)s1 | – | – | – | – |
| 0.5 (≈ 1.91 µM) | inactive | Active | – | – | – | – | – | – | – | – | – | – | – | NS(=O)(=O)c1nnc(NC(=O)C2CCC2)s1 | Active | Active | – | – |
| 2 (≈ 8.06 µM) | – | – | – | – | – | – | – | – | – | – | – | – | – | NS(=O)(=O)c1nnc(NC(=O)C2CC2)s1 | Active | Active | – | – |
| 0.25 (≈ 0.905 µM) | inactive | Active | 0.5 (≈ 1.81 µM) | 0.5 (≈ 1.81 µM) | 1 (≈ 3.62 µM) | 1 (≈ 3.62 µM) | 0.5 (≈ 1.81 µM) | 0.5 (≈ 1.81 µM) | 0.5 (≈ 1.81 µM) | 0.5 (≈ 1.81 µM) | 0.5 (≈ 1.81 µM) | 0.5 (≈ 1.81 µM) | 0.5 (≈ 1.81 µM) | NS(=O)(=O)c1nnc(NC(=O)C2CCCC2)s1 | Active | Active | > 128 | Non-Toxic |
| 0.06 (≈ 0.207 µM) | inactive | Active | 0.125 (≈ 0.43 µM) | 0.06 (≈ 0.207 µM) | 0.03 (≈ 0.103 µM) | 0.06 (≈ 0.207 µM) | 0.015 (≈ 0.0517 µM) | 0.125 (≈ 0.43 µM) | 0.015 (≈ 0.0517 µM) | 0.06 (≈ 0.207 µM) | 0.125 (≈ 0.43 µM) | 0.03 (≈ 0.103 µM) | 0.03 (≈ 0.103 µM) | NS(=O)(=O)c1nnc(NC(=O)CC2CCCC2)s1 | Active | Active | > 128 | Non-Toxic |
| 0.25 (≈ 0.953 µM) | inactive | Active | 1 (≈ 3.81 µM) | 0.5 (≈ 1.91 µM) | 0.5 (≈ 1.91 µM) | 0.5 (≈ 1.91 µM) | 0.25 (≈ 0.953 µM) | 0.25 (≈ 0.953 µM) | 0.25 (≈ 0.953 µM) | 0.25 (≈ 0.953 µM) | 0.5 (≈ 1.91 µM) | 0.25 (≈ 0.953 µM) | 0.5 (≈ 1.91 µM) | NS(=O)(=O)c1nnc(NC(=O)CC2CC2)s1 | – | – | > 128 | Non-Toxic |
